The results in this text go back to ChEMBL document CHEMBL5653631, “A Potent and Selective ULK1 Inhibitor Suppresses Autophagy and Sensitizes Cancer Cells to Nutrient Stress” (iScience, 2018).

Structures are written as SMILES.

As usually defined, the inhibition is the relative decrease from the control value, in per cent.

The target of assay [1] is Angiopoietin-1 receptor (Homo sapiens) (UniProt Q02763). The assay is described as follows: Inhibition of human recombinant Tie2 at 40 nM in presence of ATP by radiometric assay relative to control.
Angiopoietin-1 receptor (Homo sapiens), sequence (Q02763 whole entry): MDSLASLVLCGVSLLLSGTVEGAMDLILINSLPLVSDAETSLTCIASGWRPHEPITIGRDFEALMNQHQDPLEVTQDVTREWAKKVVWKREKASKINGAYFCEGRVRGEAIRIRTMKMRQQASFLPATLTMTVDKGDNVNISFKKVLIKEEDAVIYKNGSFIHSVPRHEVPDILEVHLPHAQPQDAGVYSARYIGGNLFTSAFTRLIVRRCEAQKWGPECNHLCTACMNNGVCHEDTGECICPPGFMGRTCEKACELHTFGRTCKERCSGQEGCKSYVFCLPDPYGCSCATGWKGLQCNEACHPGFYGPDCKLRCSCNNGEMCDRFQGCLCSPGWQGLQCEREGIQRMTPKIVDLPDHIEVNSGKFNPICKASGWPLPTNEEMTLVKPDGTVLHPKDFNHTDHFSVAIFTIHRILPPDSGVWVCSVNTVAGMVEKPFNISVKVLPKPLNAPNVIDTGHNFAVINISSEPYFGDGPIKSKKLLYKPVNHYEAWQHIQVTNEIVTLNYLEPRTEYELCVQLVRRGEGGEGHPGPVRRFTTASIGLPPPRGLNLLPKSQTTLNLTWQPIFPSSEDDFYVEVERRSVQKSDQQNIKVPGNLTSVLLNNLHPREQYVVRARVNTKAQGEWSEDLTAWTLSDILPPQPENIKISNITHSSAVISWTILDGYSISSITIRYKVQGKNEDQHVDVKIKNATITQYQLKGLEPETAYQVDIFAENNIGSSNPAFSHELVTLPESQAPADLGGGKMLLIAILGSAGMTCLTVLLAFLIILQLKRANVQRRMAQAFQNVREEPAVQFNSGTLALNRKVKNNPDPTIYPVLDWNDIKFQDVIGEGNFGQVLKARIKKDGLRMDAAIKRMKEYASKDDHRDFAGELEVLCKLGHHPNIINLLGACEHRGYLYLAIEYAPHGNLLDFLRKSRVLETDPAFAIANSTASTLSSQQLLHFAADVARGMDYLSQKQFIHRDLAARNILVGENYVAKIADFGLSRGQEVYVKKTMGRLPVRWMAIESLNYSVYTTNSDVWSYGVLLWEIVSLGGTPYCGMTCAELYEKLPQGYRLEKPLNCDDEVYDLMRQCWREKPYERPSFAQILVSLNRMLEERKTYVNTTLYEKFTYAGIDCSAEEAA
Assay [2] concerns the target RAC-alpha serine/threonine-protein kinase (Homo sapiens) (UniProt P31749). The experiment in a line: Inhibition of human recombinant AKT1 at 40 nM related to control ULK1. A digest of the protocol:
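Radiometric activity assays in a panel of 327 human recombinant kinases, each run in duplicate at one inhibitor concentration. Activity remaining is expressed as percent of vehicle control, and percent inhibition is calculated as 100% minus percent activity remaining.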

Assay [3] addresses T1, Mitogen-activated protein kinase 12 (Homo sapiens) (UniProt P53778).
T1 sequence (whole entry): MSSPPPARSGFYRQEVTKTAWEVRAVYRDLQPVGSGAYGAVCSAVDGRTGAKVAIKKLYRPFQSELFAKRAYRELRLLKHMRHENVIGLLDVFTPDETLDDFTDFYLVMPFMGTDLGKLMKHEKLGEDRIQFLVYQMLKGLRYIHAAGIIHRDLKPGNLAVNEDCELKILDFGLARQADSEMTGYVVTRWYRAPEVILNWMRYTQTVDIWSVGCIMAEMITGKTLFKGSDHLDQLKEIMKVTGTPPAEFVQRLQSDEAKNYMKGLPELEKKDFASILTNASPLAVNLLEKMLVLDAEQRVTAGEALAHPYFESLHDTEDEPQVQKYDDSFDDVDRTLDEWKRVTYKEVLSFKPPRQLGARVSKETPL
The experiment in a line: Inhibition of human recombinant p38gamma at 40 nM related to control ULK1.

Assay [4] addresses Cyclin-dependent kinase 7 (Homo sapiens) (UniProt P50613). The assay is described as follows: Inhibition of human recombinant CDK7 at 500 nM in presence of ATP by radiometric assay relative to control.
In assay [5] the target is Dual specificity protein kinase CLK2 (Homo sapiens) (UniProt P49760). The experiment in a line: Inhibition of human recombinant CLK2 at 500 nM related to control ULK1.
Dual specificity protein kinase CLK2 (Homo sapiens), sequence (P49760 whole entry, looked up): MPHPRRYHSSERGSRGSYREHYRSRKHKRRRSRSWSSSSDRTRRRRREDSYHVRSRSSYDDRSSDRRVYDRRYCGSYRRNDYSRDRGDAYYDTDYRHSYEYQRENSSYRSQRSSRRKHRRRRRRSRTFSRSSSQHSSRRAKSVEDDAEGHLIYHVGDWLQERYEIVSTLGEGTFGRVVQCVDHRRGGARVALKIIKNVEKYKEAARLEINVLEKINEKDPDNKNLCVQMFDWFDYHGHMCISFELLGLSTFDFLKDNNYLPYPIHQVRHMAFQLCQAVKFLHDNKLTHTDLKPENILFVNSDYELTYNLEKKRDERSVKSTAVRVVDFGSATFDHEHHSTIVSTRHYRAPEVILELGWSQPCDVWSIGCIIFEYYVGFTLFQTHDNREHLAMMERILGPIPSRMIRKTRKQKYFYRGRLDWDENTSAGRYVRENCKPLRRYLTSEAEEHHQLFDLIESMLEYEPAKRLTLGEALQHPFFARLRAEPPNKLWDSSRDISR
The target of assay [6] is T2, Inhibitor of nuclear factor kappa-B kinase subunit beta (Homo sapiens) (UniProt O14920).
T2 sequence (whole entry): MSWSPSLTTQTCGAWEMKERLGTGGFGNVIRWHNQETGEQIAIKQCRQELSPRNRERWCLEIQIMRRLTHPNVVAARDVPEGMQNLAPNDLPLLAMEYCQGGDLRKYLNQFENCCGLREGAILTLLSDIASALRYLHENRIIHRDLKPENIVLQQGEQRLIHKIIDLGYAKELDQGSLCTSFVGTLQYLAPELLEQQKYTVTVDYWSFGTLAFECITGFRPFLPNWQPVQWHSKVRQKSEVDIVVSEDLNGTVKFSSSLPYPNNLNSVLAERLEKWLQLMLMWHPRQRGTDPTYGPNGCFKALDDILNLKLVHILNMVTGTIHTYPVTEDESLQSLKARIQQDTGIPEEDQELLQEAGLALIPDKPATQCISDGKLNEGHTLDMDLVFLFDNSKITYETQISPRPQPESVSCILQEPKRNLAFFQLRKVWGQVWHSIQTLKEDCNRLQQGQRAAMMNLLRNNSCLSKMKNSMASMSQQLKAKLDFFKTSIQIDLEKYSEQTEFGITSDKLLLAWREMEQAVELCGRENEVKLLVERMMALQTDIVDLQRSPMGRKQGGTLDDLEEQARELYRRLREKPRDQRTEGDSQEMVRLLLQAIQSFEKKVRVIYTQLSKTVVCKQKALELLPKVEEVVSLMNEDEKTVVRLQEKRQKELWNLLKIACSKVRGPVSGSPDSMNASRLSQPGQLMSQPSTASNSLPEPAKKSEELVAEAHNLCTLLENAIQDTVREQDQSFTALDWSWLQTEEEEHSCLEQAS
The experiment in a line: Inhibition of human recombinant IKKb at 500 nM related to control ULK1.

The next assay is filed under the species Homo sapiens. The experiment in a line: Inhibition of human recombinant KHS1 at 500 nM related to control ULK1.
In assay [7] the target is Homeodomain-interacting protein kinase 3 (Homo sapiens) (UniProt Q9H422). The experiment in a line: Inhibition of human recombinant HIPK3 at 15 nM in presence of ATP by radiometric assay relative to control.
For assay [8], the target named is Non-receptor tyrosine-protein kinase TYK2 (Homo sapiens) (UniProt P29597). The experiment in a line: Inhibition of human recombinant TYK2 at 15 nM in presence of ATP by radiometric assay relative to control.
Non-receptor tyrosine-protein kinase TYK2 (Homo sapiens), sequence (P29597 whole entry): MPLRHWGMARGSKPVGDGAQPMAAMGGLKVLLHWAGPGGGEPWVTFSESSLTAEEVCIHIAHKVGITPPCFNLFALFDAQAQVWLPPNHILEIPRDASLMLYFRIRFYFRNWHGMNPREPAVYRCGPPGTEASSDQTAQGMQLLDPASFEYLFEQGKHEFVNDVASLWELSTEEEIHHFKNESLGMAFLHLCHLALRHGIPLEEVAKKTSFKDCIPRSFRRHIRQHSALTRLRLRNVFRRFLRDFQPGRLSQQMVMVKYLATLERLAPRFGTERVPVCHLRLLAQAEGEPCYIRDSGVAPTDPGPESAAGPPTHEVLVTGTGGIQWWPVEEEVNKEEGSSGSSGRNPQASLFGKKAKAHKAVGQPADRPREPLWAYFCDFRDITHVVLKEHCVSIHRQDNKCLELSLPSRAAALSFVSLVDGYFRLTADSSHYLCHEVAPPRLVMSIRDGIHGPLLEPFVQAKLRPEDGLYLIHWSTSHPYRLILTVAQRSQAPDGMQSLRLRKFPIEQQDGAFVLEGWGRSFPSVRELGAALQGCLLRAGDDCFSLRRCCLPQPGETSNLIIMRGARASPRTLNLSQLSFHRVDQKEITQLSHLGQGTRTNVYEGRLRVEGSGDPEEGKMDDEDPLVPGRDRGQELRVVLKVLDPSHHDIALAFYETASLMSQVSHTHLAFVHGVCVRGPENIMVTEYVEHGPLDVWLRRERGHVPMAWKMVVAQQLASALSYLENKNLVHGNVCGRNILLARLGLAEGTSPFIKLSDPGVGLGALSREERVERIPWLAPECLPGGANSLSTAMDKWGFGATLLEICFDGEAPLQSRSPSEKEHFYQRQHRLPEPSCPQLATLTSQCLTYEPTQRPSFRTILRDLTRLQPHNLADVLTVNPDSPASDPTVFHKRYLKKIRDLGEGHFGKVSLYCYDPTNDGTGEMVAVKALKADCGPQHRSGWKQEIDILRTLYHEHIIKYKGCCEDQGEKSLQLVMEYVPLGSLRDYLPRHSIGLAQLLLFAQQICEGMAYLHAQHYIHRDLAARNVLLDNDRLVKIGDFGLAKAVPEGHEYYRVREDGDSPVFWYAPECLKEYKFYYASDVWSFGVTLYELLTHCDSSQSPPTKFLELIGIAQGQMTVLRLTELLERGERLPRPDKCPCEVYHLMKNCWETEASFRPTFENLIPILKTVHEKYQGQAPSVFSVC
Assay [9] deals with T3, Cytoplasmic tyrosine-protein kinase BMX (Homo sapiens) (UniProt P51813).
T3 sequence (whole entry): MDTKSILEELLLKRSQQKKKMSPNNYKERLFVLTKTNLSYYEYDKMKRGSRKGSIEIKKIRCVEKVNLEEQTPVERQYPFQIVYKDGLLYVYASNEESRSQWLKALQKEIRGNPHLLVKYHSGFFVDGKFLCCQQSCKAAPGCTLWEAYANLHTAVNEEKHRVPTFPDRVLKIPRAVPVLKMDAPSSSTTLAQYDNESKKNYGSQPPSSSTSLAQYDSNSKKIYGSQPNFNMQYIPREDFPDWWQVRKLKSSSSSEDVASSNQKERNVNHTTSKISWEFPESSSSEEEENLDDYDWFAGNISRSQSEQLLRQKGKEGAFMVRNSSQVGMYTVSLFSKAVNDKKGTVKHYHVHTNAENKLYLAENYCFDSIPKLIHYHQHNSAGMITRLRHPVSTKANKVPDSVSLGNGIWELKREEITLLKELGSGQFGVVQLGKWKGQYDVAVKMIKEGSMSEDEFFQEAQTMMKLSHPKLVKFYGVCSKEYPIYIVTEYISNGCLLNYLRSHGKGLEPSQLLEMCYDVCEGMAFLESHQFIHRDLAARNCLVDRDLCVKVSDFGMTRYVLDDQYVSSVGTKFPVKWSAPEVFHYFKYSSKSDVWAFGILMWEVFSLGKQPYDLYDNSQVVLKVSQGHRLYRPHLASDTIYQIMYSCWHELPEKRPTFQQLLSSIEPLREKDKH
The experiment in a line: Inhibition of human recombinant BMX at 15 nM related to control ULK1.

Assay [10] deals with Serine/threonine-protein kinase NIM1 (Homo sapiens) (UniProt Q8IY84). The assay is described as follows: Inhibition of human recombinant NIM1 at 15 nM related to control ULK1.
Serine/threonine-protein kinase NIM1 (Homo sapiens), sequence (Q8IY84 whole entry): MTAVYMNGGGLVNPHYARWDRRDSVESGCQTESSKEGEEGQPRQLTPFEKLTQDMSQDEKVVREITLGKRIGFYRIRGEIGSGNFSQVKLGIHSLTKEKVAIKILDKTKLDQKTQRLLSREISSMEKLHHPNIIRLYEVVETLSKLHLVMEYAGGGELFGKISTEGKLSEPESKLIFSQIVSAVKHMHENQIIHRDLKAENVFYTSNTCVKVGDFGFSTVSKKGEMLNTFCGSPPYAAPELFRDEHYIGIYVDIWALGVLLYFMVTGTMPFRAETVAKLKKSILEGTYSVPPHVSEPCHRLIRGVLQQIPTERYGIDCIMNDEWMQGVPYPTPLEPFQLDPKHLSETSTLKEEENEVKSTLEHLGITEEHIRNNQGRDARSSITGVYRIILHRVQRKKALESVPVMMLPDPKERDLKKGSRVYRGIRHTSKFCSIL

RAC-alpha serine/threonine-protein kinase (Homo sapiens), sequence (P31749 whole entry): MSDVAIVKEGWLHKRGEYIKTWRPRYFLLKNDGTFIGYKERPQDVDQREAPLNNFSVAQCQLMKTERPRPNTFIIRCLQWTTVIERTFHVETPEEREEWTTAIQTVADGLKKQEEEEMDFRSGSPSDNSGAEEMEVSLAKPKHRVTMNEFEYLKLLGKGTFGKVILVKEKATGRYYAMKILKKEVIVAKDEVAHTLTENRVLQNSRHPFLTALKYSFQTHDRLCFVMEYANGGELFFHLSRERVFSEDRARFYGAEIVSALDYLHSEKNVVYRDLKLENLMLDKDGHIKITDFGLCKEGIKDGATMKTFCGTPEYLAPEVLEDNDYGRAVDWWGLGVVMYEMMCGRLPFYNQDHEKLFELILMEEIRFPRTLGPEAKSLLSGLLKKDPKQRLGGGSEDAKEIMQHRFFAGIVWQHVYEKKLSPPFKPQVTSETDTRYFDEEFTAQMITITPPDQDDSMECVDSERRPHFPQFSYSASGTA
Cyclin-dependent kinase 7 (Homo sapiens), sequence (P50613 whole entry): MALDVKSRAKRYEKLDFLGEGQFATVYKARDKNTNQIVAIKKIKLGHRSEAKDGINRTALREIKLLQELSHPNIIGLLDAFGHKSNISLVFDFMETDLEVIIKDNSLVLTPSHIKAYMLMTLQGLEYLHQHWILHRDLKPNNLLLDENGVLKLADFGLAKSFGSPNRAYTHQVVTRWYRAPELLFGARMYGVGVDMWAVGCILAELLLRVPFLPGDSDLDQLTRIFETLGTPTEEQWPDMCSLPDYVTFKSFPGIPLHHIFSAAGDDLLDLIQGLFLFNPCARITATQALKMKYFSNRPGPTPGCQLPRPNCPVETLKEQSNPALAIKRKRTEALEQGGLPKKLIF

Take `O=C(N[C@@H](C1CC1)C(F)(F)F)c1cc(-c2cnn3cc(-c4ccc(F)cc4)cnc23)cs1`: the inhibition in assay [1] worked out at 0%. The fold change (FC) in assay [2] and in assay [3] was 0 in each case.
As to `CNC(=O)c1ccccc1Oc1nc(Nc2cc(OC)c(OC)c(OC)c2)ncc1Br`, the inhibition in assay [4] turned out to be 29%. In addition, the results for the fold change (FC) (in [5]; in assay [6]; in the assay filed under Homo sapiens) were 0.09, 0.03 and 0.15, respectively.
In the case of `CC(C)[C@H](NC(=O)c1cc(-c2cnn3cc(-c4ccc(OCCN5CCCCC5)cc4)cnc23)cs1)C(F)(F)F`, the inhibition in [7] worked out at 0%; in [8], 2%. Also, the fold change (FC) in assay [9] and in [10] was 0.07 throughout.
